# Variants at the floor of the assay were thinned out.
# B1: tRNA (parent)
# chain: GUUCCGUUGGCGUAAUGGUAACGCGUCUCCCUCCUAAGGAGAAGACUGCGGGUUCGAGUCCCGUACGGAACG
# Variants of: B1
# Experiment: yeast fitness relative to wild type (ratio to wild type); higher = fitter; tRNA-Arg(CCU), competitive growth, 37 C, YPD
# Procedure, shortened: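 Amplicons of the tRNA-Arg(CCU) gene were sequenced, 100-nucleotide paired-end, from the start population and from each end population of a pooled yeast competition. The competition, in six parallel replicates, lasted 24 hours in YPD at 37°C. Fitness relative to wild type was calculated from changes in genotype frequencies. Genotypes had to have ≥ 100 starting reads, and estimates < 0.5 were set to 0.5.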
row,Variant,yeast fitness
1,A36C G67C,0.537
2,A36C G67U,0.596
3,A36C A69C,0.644
4,A36C C55U A65C,0.632
5,A36G A57G C62A,0.549
6,A36G G41C C60G,0.682
7,A36U A37U C55A G63C,≤ 0.5
8,A36C C49U,0.557
9,A36C C49G,0.56
10,A36C C49A,0.563
11,A36G A45C A69U,0.806
12,A36G C55U,0.743
13,A36C A37C U53G A70C,0.582
14,A36G C55A A69U,0.635
15,U35G A57G,0.698
16,A36G C55G A65G,≤ 0.5
17,U35G G56A,0.599
18,A36C G50C G63C,0.652
19,A36U G39C A57U,≤ 0.5
20,U35G G63A G68C,≤ 0.5
21,U35G C49G U64A,0.525
22,A36U G56A A69U,≤ 0.5
23,A36C A40U A57C,0.52
24,A36C U47A G48C C62G,≤ 0.5

row,Variant,yeast fitness
1,A36U C49G A69U,≤ 0.5
2,A36G U64A,0.796
3,A36G C49G G63A A69C A70C,≤ 0.5
4,A37C A40G,0.716
5,A36C A45C C55G C62A G68A,0.575
6,A36C A43U U47A U54A,≤ 0.5
7,U35G C61G,≤ 0.5
8,A36U A57G G63C,0.563
9,A36U A45C C49U,≤ 0.5
10,U35G G52C G63A,0.551
11,A36U C46G,0.655
12,A36U G51C,0.612
13,A36U G51A,0.61
14,A36G C60G,0.629
15,A36G C60U,0.793
16,A36C C62A G67A A70G,≤ 0.5
17,A36U G56A C66U,≤ 0.5
18,A36G A42C A43U C46A,0.861
19,A36U U47G C61A A70U,≤ 0.5
20,A36C U53G,≤ 0.5
21,A36G U54C,0.906
22,A36G U54G,0.66
23,A36U U47A,0.697
24,A36U A37G A40C C66U,0.636

row,Variant,yeast fitness
1,U35G C49G A65C,≤ 0.5
2,A36U C55G,≤ 0.5
3,A36G C49U C61U,0.654
4,A36G A42C A69U,0.744
5,A36C U47A G48C U54G C60G,≤ 0.5
6,A36G G39A U47A G68C,≤ 0.5
7,A36C G41C C61U,≤ 0.5
8,A36G A43C A45G,0.906
9,A36U G41C A45U C49U C60U,≤ 0.5
10,A36U A45U,0.728
11,A36U A45C,0.6
12,A36G G50C,0.723
13,A36C G38A U54C G58A,≤ 0.5
14,A36U A40C A45U C62G G63A,≤ 0.5
15,A36G C46G C49U,0.763
16,A36G A42C,0.976
17,A36G A42U,0.902
18,A36G U59C A69U,0.783
19,A36G G63A A69U,0.688
20,A36C A65C,0.601
21,A36G A42G A70G,0.54
22,A36U C60A A70U,≤ 0.5
23,A36G G67U,0.901
24,A36G G67A,0.864

row,Variant,yeast fitness
1,A36U A40C C62U A65C,≤ 0.5
2,U35G C55G C62U,≤ 0.5
3,A36G A42U U53C,≤ 0.5
4,A36U C49G U54A A57C G68A,≤ 0.5
5,A36G A45C,1.01
6,A36G A45G,0.944
7,A36G A45U,1.04
8,A36G A43G C62A,0.553
9,A36C U54G,0.522
10,A36C G48C U53C A70C,≤ 0.5
11,A36U C46A C66A,≤ 0.5
12,A36G G44C,0.981
13,A36G G44U,0.711
14,A36U G48A C49A,≤ 0.5
15,A36C U47A G48C U54G,0.544
16,A36G A42C G68C,0.608
17,A36G C46U,0.952
18,A36C A37C,0.54
19,A36C A37G C49A A69U,≤ 0.5
20,A36C A57C C61U A69C,≤ 0.5
21,A36G G68C A69U,0.547
22,A36C G44C G51C,≤ 0.5
23,A36G C46U A69U,0.841
24,A36G A57C A65U,≤ 0.5

row,Variant,yeast fitness
1,A36U G41A C49G,0.601
2,A36G A45C U47C G48A,≤ 0.5
3,A36U A43G C46A G48C A70C,≤ 0.5
4,A36C G50A C55A,0.766
5,A36U C46U G51A U64C,0.597
6,A36U G48C C55G,≤ 0.5
7,A36C A45U U47C G52C A65U G67C,≤ 0.5
8,A36G G48A U53G,≤ 0.5
9,A36G A43C U64C,0.687
10,A36C C61G A70C,0.569
11,A37C A42C,0.922
12,A36C A57G,0.642
13,A36C G63C,0.558
14,A36U C62G G63A,0.569
15,A37C A45G,0.818
16,A36U G52A G63C,0.558
17,A36C G39A,≤ 0.5
18,A36G C46U A57C,≤ 0.5
19,A37C A43U,0.992
20,A37C A43C,0.931
21,A37C A43G,0.988
22,A36G C49U C66G,≤ 0.5
23,A36G A65C G68C,≤ 0.5
24,A36U C46G C62A A69C,0.562

row,Variant,yeast fitness
1,U35G A45G,0.669
2,A36U U47C G52C,≤ 0.5
3,A36C A42U A43G G63C A69U,≤ 0.5
4,A36U A43C,0.569
5,A36U A43G,0.745
6,A36U G39C C61U,≤ 0.5
7,A36G A37G G58C,0.649
8,A36U U59G A65U,≤ 0.5
9,A36C G56C C66U,≤ 0.5
10,A36U G51C U53C,≤ 0.5
11,A36U G51A G58C U59A,≤ 0.5
12,A36U G50U A57U,0.616
13,A36C G48A C66G,≤ 0.5
14,A36C A70G,0.605
15,A36C A70C,0.605
16,A36C G50C,0.54
17,A36G A69U,1.02
18,A36G A69C,1.05
19,A36G C61U A70U,0.755
20,U35G A69U,0.769
21,U35C U64G C66G,≤ 0.5
22,A36C G58C C62U,≤ 0.5
23,A36U A70C,0.799
24,A36U A70G,0.607

row,Variant,yeast fitness
1,A36G G63C,0.724
2,A36G G63A,0.944
3,A36U C49U,0.585
4,A36U C49G,0.607
5,A36C C46A C49U,0.562
6,A36G U47A A69C,0.68
7,U35G A45U A57C,≤ 0.5
8,A36U G50A U59G,≤ 0.5
9,A36C A37G C55A,0.534
10,A36C A43C,0.626
11,A36C G58C,0.618
12,A36C A42U A43G A70G,≤ 0.5
13,A36C U47A G48C U54G A65C G67A,≤ 0.5
14,A36U A37G A40C,≤ 0.5
15,A36C G52A C61A,≤ 0.5
16,A36U C49G G52C,≤ 0.5
17,A36C G44A A70C,≤ 0.5
18,A36G U54A C62U,≤ 0.5
19,A36G C49A,0.799
20,A36G C49G,0.776
21,A36U C61G,0.698
22,A36U G50A A69U,≤ 0.5
23,A37C A45G C49G,0.578
